Reference: ChEMBL document CHEMBL4406804, “Discovery of a Potent Steroidal Glucocorticoid Receptor Antagonist with Enhanced Selectivity against the Progesterone and Androgen Receptors (OP-3633)” (J Med Chem, 2019)
Values after ≈ are worked out from the molar mass of the structure shown. Active and inactive are the calls of the source. The rule behind the calls is not given here.

Assays:
[1] = target: T1, Glucocorticoid receptor (Homo sapiens) (UniProt P04150); assay: Antagonist activity at human glucocorticoid receptor expressed in CHO-K1 cells harboring firefly luciferase gene assessed as inhibition of glucocorticoid receptor activity at 0.01 to 10000 nM after 20 hrs by One-Glo luciferase reporter gene assay relative to mifepristone; format: cell-based; parameters: scale not given: the % may be the effect or the level left
T1 sequence (whole entry): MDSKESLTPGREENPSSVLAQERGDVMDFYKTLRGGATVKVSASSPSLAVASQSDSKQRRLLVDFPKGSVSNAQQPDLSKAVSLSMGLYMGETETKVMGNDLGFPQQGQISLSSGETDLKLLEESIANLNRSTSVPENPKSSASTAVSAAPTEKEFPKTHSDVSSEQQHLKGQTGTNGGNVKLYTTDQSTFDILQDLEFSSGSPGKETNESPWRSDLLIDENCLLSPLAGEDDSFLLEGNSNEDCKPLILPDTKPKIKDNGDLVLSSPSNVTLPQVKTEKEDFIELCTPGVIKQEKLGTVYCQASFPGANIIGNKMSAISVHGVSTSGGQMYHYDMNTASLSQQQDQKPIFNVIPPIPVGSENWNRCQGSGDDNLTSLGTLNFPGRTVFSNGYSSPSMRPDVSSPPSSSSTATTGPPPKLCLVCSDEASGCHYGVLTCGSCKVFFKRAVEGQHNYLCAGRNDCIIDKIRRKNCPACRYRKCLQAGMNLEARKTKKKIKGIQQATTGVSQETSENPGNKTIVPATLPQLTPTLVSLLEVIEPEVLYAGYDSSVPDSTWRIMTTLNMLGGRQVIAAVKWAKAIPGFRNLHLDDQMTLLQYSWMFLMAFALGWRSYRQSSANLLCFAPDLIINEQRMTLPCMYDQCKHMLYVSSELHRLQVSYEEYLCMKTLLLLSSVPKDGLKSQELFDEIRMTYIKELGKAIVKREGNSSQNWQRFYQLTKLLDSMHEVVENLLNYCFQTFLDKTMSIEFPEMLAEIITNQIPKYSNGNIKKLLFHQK
Method in brief: (§1)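 Cell-based luciferase reporter assays for GR, AR and PR, run in agonist and antagonist modes. Potency and Emax are averages of at least two determinations, reported with SD.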

[2] = target: T2, Progesterone receptor (Homo sapiens) (UniProt P06401); assay: Agonist activity at human progesterone receptor expressed in CHO-K1 cells harboring firefly luciferase gene after 20 hrs by One-Glo luciferase reporter gene assay; format: cell-based; method in brief: as §1
T2 sequence (whole entry): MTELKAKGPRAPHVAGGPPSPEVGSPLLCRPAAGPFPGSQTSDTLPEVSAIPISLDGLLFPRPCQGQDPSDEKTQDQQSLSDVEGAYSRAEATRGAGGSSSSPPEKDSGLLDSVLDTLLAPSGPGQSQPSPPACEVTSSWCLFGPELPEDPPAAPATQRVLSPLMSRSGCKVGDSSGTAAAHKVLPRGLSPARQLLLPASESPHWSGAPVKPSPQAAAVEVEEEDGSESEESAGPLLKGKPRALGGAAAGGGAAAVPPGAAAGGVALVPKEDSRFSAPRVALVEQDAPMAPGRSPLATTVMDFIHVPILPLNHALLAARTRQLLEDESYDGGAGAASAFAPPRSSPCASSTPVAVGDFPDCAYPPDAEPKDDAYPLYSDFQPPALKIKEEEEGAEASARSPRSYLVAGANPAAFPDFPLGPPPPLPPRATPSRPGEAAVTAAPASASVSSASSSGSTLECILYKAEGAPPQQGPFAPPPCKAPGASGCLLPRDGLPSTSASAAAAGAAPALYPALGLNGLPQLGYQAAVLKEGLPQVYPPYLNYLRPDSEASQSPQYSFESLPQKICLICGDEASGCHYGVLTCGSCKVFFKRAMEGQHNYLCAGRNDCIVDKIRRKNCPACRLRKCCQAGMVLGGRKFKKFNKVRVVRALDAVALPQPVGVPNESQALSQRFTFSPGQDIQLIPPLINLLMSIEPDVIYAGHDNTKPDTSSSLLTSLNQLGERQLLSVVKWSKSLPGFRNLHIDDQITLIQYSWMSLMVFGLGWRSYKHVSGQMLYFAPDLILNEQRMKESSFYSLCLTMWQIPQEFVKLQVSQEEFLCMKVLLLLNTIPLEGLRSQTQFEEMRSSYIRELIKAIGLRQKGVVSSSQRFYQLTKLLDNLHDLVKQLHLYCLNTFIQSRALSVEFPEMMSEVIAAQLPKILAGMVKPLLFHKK

[3] = target: T3, Progesterone receptor (Homo sapiens, UniProt P06401); assay: Antagonist activity at human progesterone receptor expressed in CHO-K1 cells harboring firefly luciferase gene after 20 hrs by One-Glo luciferase reporter gene assay; format: cell-based; method in brief: as §1
T3 sequence (P06401 whole entry): T2 sequence (whole entry)

[4] = target: T4, Glucocorticoid receptor (Homo sapiens, UniProt P04150); assay: Displacement of fluormone tracer from full length human recombinant glucocorticoid receptor expressed in baculovirus expression system incubated for 2 hrs by competitive fluorescence polarization binding assay
T4 sequence (P04150 whole entry): T1 sequence (whole entry)

[5] = species: Homo sapiens; assay: Selectivity ratio, ratio of IC50 for human androgen receptor in human LNCAP cells to IC50 for human glucocorticoid receptor expressed in CHO-K1 cells harboring firefly luciferase gene; format: cell-based
[6] = target: T4, Glucocorticoid receptor; assay: Antagonist activity at human glucocorticoid receptor expressed in CHO-K1 cells assessed as inhibition of glucocorticoid receptor-dexamethasone coactivator protein-protein interaction incubated for 24 hrs by bioluminescence assay; format: cell-based
[7] = target: T5, Androgen receptor (Homo sapiens, UniProt P10275); assay: Antagonist activity at human androgen receptor in human LNCAP cells harboring firefly luciferase gene after 20 hrs by One-Glo luciferase reporter gene assay; format: cell-based; method in brief: as §1
T5 sequence (P10275 whole entry): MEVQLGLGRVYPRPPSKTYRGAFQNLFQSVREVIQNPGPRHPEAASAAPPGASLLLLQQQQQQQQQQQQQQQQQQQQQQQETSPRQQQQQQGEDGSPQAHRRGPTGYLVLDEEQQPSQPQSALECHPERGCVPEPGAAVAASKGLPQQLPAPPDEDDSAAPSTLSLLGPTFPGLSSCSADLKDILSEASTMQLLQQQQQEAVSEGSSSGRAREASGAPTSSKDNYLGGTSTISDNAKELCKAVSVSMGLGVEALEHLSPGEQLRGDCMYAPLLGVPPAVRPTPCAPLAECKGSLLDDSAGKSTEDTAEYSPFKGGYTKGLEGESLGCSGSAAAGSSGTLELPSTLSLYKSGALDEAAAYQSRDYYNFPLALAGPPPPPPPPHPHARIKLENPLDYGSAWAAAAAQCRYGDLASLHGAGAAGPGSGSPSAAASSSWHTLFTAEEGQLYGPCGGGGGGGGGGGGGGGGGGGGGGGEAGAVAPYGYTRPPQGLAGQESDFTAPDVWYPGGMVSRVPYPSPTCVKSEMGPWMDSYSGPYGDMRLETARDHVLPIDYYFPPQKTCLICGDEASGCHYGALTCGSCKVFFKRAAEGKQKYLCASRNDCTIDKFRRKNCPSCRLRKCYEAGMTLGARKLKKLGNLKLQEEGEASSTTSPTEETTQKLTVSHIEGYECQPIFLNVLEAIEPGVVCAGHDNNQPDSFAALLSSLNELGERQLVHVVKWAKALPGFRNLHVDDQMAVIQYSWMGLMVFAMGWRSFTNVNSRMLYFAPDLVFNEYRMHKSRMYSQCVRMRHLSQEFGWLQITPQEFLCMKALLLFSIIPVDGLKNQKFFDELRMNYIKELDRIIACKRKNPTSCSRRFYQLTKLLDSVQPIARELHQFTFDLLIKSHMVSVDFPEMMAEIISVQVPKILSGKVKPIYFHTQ

[8] = target: T5, Androgen receptor; assay: Agonist activity at human androgen receptor in human LNCAP cells harboring firefly luciferase gene after 20 hrs by One-Glo luciferase reporter gene assay; format: cell-based
[9] = target: T6, CYP2C8 (Homo sapiens, UniProt P10632); assay: Inhibition of CYP2C8 (unknown origin) at 10 uM using paclitaxel as substrate relative to control; format: ADME; conditions: probe paclitaxel
T6 sequence (P10632 whole entry): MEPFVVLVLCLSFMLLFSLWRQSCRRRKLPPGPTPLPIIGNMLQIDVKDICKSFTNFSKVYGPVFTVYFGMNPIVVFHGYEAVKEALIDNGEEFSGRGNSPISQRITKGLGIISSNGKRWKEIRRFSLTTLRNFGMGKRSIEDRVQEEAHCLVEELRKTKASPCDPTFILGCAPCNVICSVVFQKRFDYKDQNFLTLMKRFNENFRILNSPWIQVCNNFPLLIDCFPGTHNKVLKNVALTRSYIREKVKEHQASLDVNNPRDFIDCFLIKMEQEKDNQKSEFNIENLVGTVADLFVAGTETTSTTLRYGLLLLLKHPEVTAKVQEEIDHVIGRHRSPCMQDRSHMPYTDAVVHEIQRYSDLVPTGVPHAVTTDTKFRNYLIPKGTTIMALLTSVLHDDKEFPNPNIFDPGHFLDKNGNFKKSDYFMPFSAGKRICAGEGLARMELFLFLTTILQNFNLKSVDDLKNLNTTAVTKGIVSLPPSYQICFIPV

[10] = target: CYP3A4 (Homo sapiens, UniProt P08684); assay: Inhibition of CYP3A4 (unknown origin) at 10 uM using midazolam as substrate relative to control; format: ADME; conditions: probe midazolam
[11] = target: T5, Androgen receptor; assay: Agonist activity at human androgen receptor in human LNCAP cells harboring firefly luciferase gene after 20 hrs by One-Glo luciferase reporter gene assay relative to mifepristone; format: cell-based; method in brief: as §1
[12] = target: T4, Glucocorticoid receptor; assay: Antagonist activity at human glucocorticoid receptor expressed in CHO-K1 cells harboring firefly luciferase gene after 20 hrs by One-Glo luciferase reporter gene assay; format: cell-based
[13] = Solubility of compound in fasted state simulated intestinal fluid at pH 6.5; format: physicochemical
[14] = Solubility of compound in fasted state simulated gastric fluid at pH 1.2; format: physicochemical
[15] = Solubility of compound in PBS at pH 7.4; format: physicochemical

Chain of CYP3A4 (P08684 whole entry): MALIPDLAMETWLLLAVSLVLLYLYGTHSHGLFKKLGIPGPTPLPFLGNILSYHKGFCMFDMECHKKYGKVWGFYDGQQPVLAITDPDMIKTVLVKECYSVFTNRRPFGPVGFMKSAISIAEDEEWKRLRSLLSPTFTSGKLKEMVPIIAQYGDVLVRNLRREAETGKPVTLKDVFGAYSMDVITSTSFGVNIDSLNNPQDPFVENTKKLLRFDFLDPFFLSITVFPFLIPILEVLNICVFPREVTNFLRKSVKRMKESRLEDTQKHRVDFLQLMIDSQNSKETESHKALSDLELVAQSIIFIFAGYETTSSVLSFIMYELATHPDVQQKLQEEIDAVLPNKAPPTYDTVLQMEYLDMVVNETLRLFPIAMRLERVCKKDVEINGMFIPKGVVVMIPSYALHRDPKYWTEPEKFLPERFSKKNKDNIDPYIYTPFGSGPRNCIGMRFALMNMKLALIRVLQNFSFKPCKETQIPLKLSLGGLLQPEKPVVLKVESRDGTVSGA

IC50 [4] [nM] | IC50 [6] [nM] | solubility [13] [µM] | solubility [14] [µM] | solubility [15] [µM] | SMILES | Activity [1] [%] | agonist activity [2] | IC50 [3] [nM] | Ratio [5] | IC50 [7] [nM] | EC50 [8] [nM] | inhibition at 10 µM [9] [%] | inhibition at 10 µM [10] [%] | Emax at 20 h [11] [%] | IC50 [12] [nM]
8 | 7.5 | – | – | – | CN(C)c1ccc([C@H]2C[C@@]3(C)[C@@H](CC[C@@]3(O)C#CC(C)(C)C)[C@@H]3CCC4=CC(=O)CCC4=C32)cc1 | 100 | inactive | 14.4 | 10 to 30 | 129 | – | – | – | – | –
– | – | – | – | – | CN(C)c1ccc([C@H]2C[C@@]3(C)[C@@H](CC[C@@]3(O)C#CC(C)(C)C)[C@@H]3CCC4=CC(=O)CC[C@]4(C)[C@H]32)cc1 | 100 | inactive | 2490 | 70 | > 5000 | > 2500 | 84 | 71 | 7.4 | 33.6
– | – | – | – | – | CN(C)c1ccc([C@H]2C[C@@]3(C)[C@@H](CC[C@@]3(O)C#CC3CC3)[C@@H]3CCC4=CC(=O)CC[C@]4(C)[C@H]32)cc1 | 100 | inactive | 1490 | – | 1450 | > 2500 | 70 | 53 | 5.4 | 28.5
– | – | 5.4 (≈ 2.32 µg/mL) | > 1160 | 3 (≈ 1.29 µg/mL) | CC#C[C@]1(O)CC[C@H]2[C@@H]3CCC4=CC(=O)CCC4=C3[C@@H](c3ccc(N(C)C)cc3)C[C@@]21C [MIFEPRISTONE] | – | – | – | – | – | – | – | – | – | –
– | – | – | – | – | CC(C)(C)C#C[C@]1(O)CC[C@H]2[C@@H]3CCC4=CC(=O)CC[C@@H]4[C@H]3[C@@H](c3ccc(N4CCN(S(C)(=O)=O)CC4)cc3)C[C@@]21C | 100 | inactive | 4.6 | 10 to 30 | 359 | > 2500 | – | – | 18.1 | 12.2
